Experimental findings from ChEMBL document CHEMBL1122794, “[(Arylcarbonyl)oxy]propanolamines. 1. Novel beta-blockers with ultrashort duration of action” (J Med Chem, 1984) are described below.

Data set [1] has as its target T1, Adrenergic receptor beta (Homo sapiens, UniProt P08588+P07550+P13945). In words: In vitro blocking of beta adrenergic receptor in guinea pig trachea. The following applies: target entry is the homologue from another species. It counts as tissue-based, Cavia porcellus.
Data set [2] concerns the target T1, Adrenergic receptor beta. In words: In Vitro inhibition of the beta adrenergic receptor in guinea pig atria. The following applies: target entry is the homologue from another species. It counts as tissue-based, Cavia porcellus.
Data set [3] is described as follows: Selectivity determined by expression 10[pA2(atria) - pA2 (trachea)] in guinea pig. It counts as functional, Cavia porcellus.
For data set [4], the species on record is Canis familiaris. In words: Time taken for 80% recovery at a dose of 128 microg (3-h infusion period) / 85 kg min (40-min infusion model). The note with it: Canis lupus familiaris. The class given is functional, organism-based.
A short description of data set [5]: t1/2 in canine liver. The class given is ADME, Canis lupus familiaris. The note with it: dog.
A short description of data set [6]: T1/2 in canine blood. The class given is ADME, […], Canis lupus familiaris. The note with it: dog. In short, it runs like this: (§1)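 1 mL of solution containing 50 µg of compound was added to 1 mL of dog or human whole blood, or to 1 mL of 33% (w/v) canine liver homogenate. They were assayed by HPLC on a phenyl column with 60% acetonitrile/40% 0.05 M sodium phosphate (pH 6.6) and UV detection. Half-life was read graphically from concentration versus time.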

The nature of data set [7]: Time in which 1/2 of the initial amount disappeared in human blood. The class given is ADME, organism-based. In short, it runs like this:
as §1

Data set [8] is filed under the species Canis familiaris. In words: Percent inhibition of isoproterenol induced tachycardia at a dose of 128 microg (3-h infusion period) / 85 kg min (40-min infusion model). The class given is functional, Canis lupus familiaris.
Data set [9] can be described thus: Time in which 1/2 of the initial amount disappeared in human blood. It counts as ADME, organism-based. In short, it runs like this: as §1
For data set [10], the species on record is Canis familiaris. In words: Percent inhibition of isoproterenol induced tachycardia at a dose of 182 microg (3-h infusion period). The class given is functional, Canis lupus familiaris.
The species entered for data set [11] is Canis familiaris. In words: Time taken for 80% recovery at a dose of 182 microg (3-h infusion period). It counts as functional, organism-based. The note with it: Canis lupus familiaris.
The species named for data set [12] is Canis familiaris. The data set is described as follows: Percent inhibition of isoproterenol induced tachycardia at a dose of 1 microg (3-h infusion period). The class given is functional, Canis lupus familiaris.
Data set [13] is filed under the species Canis familiaris. In words: Time taken for 80% recovery at a dose of 1 microg (3-h infusion period). The note with it: Canis lupus familiaris. The class given is functional, organism-based.
For data set [14], the species on record is Canis familiaris. The data set is described as follows: Time taken for 80% recovery at a dose of 36 microg (3-h infusion period). It counts as functional, organism-based. The note with it: Canis lupus familiaris.
Data set [15] is filed under the species Canis familiaris. The data set is described as follows: Percent inhibition of isoproterenol induced tachycardia at a dose of 36 microg (3-h infusion period). The class given is functional, Canis lupus familiaris.
The species entered for data set [16] is Canis familiaris. In words: Time taken for 80% recovery at a dose of 57/122 microg (3-h infusion period). The class given is functional, organism-based. The following applies: Canis lupus familiaris.
Data set [17] is filed under the species Canis familiaris. In words: Percent inhibition of isoproterenol induced tachycardia at a dose of 57/122 microg (3-h infusion period). The class given is functional, Canis lupus familiaris.

The pA2 is a measure of antagonist potency on a negative log scale. The low end stands for lower antagonist potency, the high end for higher antagonist potency. For orientation: half-life means the time needed for the level to fall by half in the phase considered. Low readings indicate fast loss, high ones slow loss. In general, Inhibition refers to the drop in the measured response relative to a control, in per cent. Read a low Inhibition as a response near the control. Regarding `CC(C)NCC(O)COC(=O)c1ccccc1` (centres undefined), the values for the pA2 at Adrenergic receptor beta [1] and at Adrenergic receptor beta [2] were 7.2 and 6.3, respectively. Moreover, in data set [3], the Selectivity is listed as -7. In the data set filed under Canis familiaris [4], this molecule showed a Recovery time of 26 min. Moreover, the half-life in [5] came to 8 min; in data set [6] it was 6.8 min; in data set [7] it was 2.3 min. This molecule also gave an Inhibition in the data set filed under Canis familiaris [8] of 63%.
Consider `CC(C)(C)NCC(O)COC(=O)c1ccc(F)cc1` (centres undefined), for which the pA2 at Adrenergic receptor beta [1] amounted to 8; at Adrenergic receptor beta [2], 7.3. In [3], the Selectivity is -5. Moreover, the values for the half-life in [9], in data set [5] and in data set [6] were 11.5 min, 66 min and 16 min, respectively.
With `CC(C)NCC(O)COC(=O)c1ccc2ccccc2c1` (centres undefined), the pA2 at Adrenergic receptor beta [1] is 6.6; on Adrenergic receptor beta [2], 6.4. In the data set filed under Canis familiaris [10], the Inhibition is 54%. The Selectivity in [3] was -2. Moreover, in the data set listed under Canis familiaris [11], the Recovery time is > 60 min.
As for `CC(C)(CNC(N)=O)NCC(O)COC(=O)c1ccccc1F` (centres undefined) [FLESTOLOL], the pA2 at Adrenergic receptor beta [1] came out at 8.4; at Adrenergic receptor beta [2], 8.1. In data set [3], the Selectivity is given as -2. In addition, the half-life in data set [5] came out at 2.5 min; in data set [6], 15 min. In addition, the Inhibition in the data set listed under Canis familiaris [12] turned out to be 49%. The molecule also returned a Recovery time in the data set filed under Canis familiaris [13] of 21 min.
`CCOC(=O)NCC(C)(C)NCC(O)COC(=O)c1ccccc1F` (centres undefined): the pA2 came out at 7 on Adrenergic receptor beta [1] and 7.1 on Adrenergic receptor beta [2]. In [3], this molecule gave a Selectivity of 1. The molecule also registered a Recovery time in the data set listed under Canis familiaris [14] of 8 min. Besides, the half-life in [5] amounted to 1 min; in [6] it was 8 min. Further, the Inhibition in the data set listed under Canis familiaris [15] was found to be 49%.
With `CC(C)(CNS(=O)(=O)c1ccccc1)NCC(O)COC(=O)c1ccccc1F.O=C(O)C(=O)O` (centres undefined), the values for the pA2 at Adrenergic receptor beta [1] and on Adrenergic receptor beta [2] were 7.9 and 7, respectively. Also, the Selectivity in [3] stood at 1. Besides, the Recovery time in the data set filed under Canis familiaris [16] was determined as 6 min. Further, the Inhibition in the data set filed under Canis familiaris [17] was found to be 43%. The molecule also returned a half-life in data set [6] of 15 min.
